Results: ChEMBL document CHEMBL5357039, “Physicochemical characterization of B-hydroxyphenyl phosphine borane derivatives and their evaluation as nuclear estrogen receptor ligands” (RSC Med Chem, 2024)
The source made the active and inactive calls. The calls are words filed in the database; no cut-off is given here.

Columns and labels:
[1] = 1-Octanol/water partition coefficient, logP of the compound by HPLC analysis; type: physicochemical
Estrogen receptor = molecular target: T1, Estrogen receptor (Homo sapiens, UniProt P03372); assay: (§1) Agonist activity at human ERalpha expressed in HEK293 cells assessed as increase in […] activity incubated for 24 hrs by luciferase based microplate reader assay; type: cell-based
T1 sequence (P03372 whole entry): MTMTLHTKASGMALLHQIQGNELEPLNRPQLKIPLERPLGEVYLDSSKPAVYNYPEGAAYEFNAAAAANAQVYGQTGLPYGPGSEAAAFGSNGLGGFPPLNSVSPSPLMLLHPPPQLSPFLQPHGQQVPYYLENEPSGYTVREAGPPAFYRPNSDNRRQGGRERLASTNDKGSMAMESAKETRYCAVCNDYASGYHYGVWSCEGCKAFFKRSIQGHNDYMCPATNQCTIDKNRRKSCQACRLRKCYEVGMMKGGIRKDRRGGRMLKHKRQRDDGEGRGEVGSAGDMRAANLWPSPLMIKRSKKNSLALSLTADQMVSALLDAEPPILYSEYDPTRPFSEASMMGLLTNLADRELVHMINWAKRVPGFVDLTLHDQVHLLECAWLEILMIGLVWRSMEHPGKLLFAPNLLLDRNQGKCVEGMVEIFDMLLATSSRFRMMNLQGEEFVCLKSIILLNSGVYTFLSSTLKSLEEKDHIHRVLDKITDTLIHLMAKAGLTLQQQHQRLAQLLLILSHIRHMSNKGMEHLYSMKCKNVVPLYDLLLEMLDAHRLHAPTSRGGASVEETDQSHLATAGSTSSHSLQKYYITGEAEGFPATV

Lipid bilayer = assay: Immobilized artificial membrane partition coefficient, logK-IAMex of the compound by HPLC analysis; type: physicochemical
Outline: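 Run on an IAM.PC.DD2 column. Mobile phase was 0.01 M PBS, or acetonitrile (40% to 25% v/v in 5% steps) in 0.01 M PBS, at pH 7.4. Dead time was taken with methanol. The 100% aqueous value was obtained by linear extrapolation from the acetonitrile runs. Mean of triplicates.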

[2] = molecular target: T2, Estrogen receptor (Homo sapiens) (UniProt P03372); assay: as §1; type: cell-based
T2 sequence (whole entry): T1 sequence (P03372 whole entry)

[3] = Aqueous stability of the compound in PBS assessed as compound remaining at pH 7.4 incubated for 3 hrs by HPLC analysis; type: physicochemical; conditions: read-out: Stability
Outline: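 Test compound at 0.1 mM in acetonitrile/PBS (5:95 v/v), held 3 h at 37 °C. Analysed by reversed-phase C18 HPLC with the column at 37.0 °C and UV detection at the peak wavelength between 220 and 240 nm. Residual % = peak area at 3 h / peak area at t0 × 100. Mean of triplicate runs.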

[4] = Dissociation constant, pKa of the compound by pH-metric method; type: physicochemical; conditions: in the assay text read “pH-dependent UV absorbance method” for “pH-metric method”
Outline: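 Determined from the change in absorbance at λmax in pH-dependent UV spectra, recorded in 20:80 (w/w) methanol–phosphate buffer over pH 6.0–12.0. Meter pH corrected as pH* = pH(recorded) − 0.01. Triplicate measurements.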

SMILES | logP [1] | EC50 (Estrogen receptor) | logK-IAMex (Lipid bilayer) | Activity [2] | remaining at 3 h [3] | pKa [4]
C[P+](C)(C)Bc1ccc(O)cc1 | 2.44 | – | 0.8 | inactive | 99.9% | 11.3
C[Si](C)(C)Cc1ccc(O)cc1 | 4.91 | 1.41 µM | 2.38 | – | 89.9% | 10.7
Oc1ccc(B[P+](C2CC2)(C2CC2)C2CC2)cc1 | 3.8 | 2.68 µM | – | – | – | –
CCCC[P+](Bc1cccc(O)c1)(CCCC)CCCC | 6.43 | – | – | inactive | – | –
C[Si](C)(Cc1ccc(O)cc1)c1ccccc1 | 5.74 | – | 3.05 | – | 96.2% | 10.9
C[P+](C)(Bc1cccc(O)c1)c1ccccc1 | 3.27 | > 10 µM | 1.71 | – | 99% | 11.3
CC(C)[P+](Bc1ccc(O)cc1)(C(C)C)C(C)C | 4.56 | – | – | – | – | –
CC(C)(C)Cc1ccc(O)cc1 | 4.36 | – | 2.22 | – | 92.5% | 10.8
Oc1ccc(B[P+](C2CCCCC2)(C2CCCCC2)C2CCCCC2)cc1 | 7.22 | – | – | inactive | – | –
CC[P+](Bc1ccc(O)cc1)(CC)CC | 3.28 | – | 1.81 | – | 99.3% | 11
CC(C)[P+](Bc1cccc(O)c1)(c1ccccc1)C(C)C | 4.93 | 3.45 µM | – | – | – | –
CC[P+](Bc1ccc(O)cc1)(CC)c1ccccc1 | 4.11 | – | 2.46 | inactive | 97.6% | 11.1
Oc1ccc(B[P+](C2CCCC2)(C2CCCC2)C2CCCC2)cc1 | 6.23 | – | – | inactive | – | –

Next, values leading:

logP [1] | EC50 (Estrogen receptor) | logK-IAMex (Lipid bilayer) | Activity [2] | remaining at 3 h [3] | pKa [4] | SMILES
4.79 | > 10 µM | – | – | – | – | CC(C)[P+](Bc1ccc(O)cc1)(c1ccccc1)C(C)C
6.32 | – | – | inactive | – | – | CCCC[P+](Bc1ccc(O)cc1)(CCCC)CCCC
4.19 | 4.09 µM | 2.28 | – | 100% | 11.3 | CC[P+](Bc1cccc(O)c1)(CC)c1ccccc1
5.26 | – | 2.73 | – | 99% | 10.7 | CC(C)(Cc1ccc(O)cc1)c1ccccc1
3.18 | – | 1.91 | inactive | 94.5% | 11.2 | C[P+](C)(Bc1ccc(O)cc1)c1ccccc1
2.55 | – | 0.81 | inactive | 100% | 11.3 | C[P+](C)(C)Bc1cccc(O)c1
3.47 | > 10 µM | 1.59 | – | 99.7% | 11.3 | CC[P+](Bc1cccc(O)c1)(CC)CC
